# Data reported in ChEMBL document CHEMBL1671716, “Antimicrobial susceptibility patterns for recent clinical isolates of anaerobic bacteria in South Korea” (2010).
# Key:
# [1] = test system: Bacteroides fragilis; assay: Antimicrobial activity against Bacteroides fragilis after 48 hrs by agar dilution method; type: functional
# Method in brief: (§1)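 MICs on clinical anaerobe isolates by the CLSI agar dilution method. Inoculum of 10^5 CFU applied with a Steers replicator. Plates incubated 48 h at 37°C in an anaerobic chamber.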
# [2] = test system: Bacteroides thetaiotaomicron; assay: Antimicrobial activity against Bacteroides thetaiotaomicron after 48 hrs by agar dilution method; type: functional; method in brief: as §1
# [3] = test system: Parabacteroides distasonis; assay: Antimicrobial activity against Bacteroides distasonis after 48 hrs by agar dilution method; type: functional; method in brief: as §1
# [4] = test system: Bacteroides ovatus; assay: Antimicrobial activity against Bacteroides ovatus after 48 hrs by agar dilution method; type: functional; method in brief: as §1
# [5] = test system: Bacteroides fragilis; assay: Antimicrobial activity against Bacteroides fragilis assessed as percent resistant isolates after 48 hrs by agar dilution method; type: functional
# Method in brief: (§2)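 CLSI agar dilution on recent Korean clinical anaerobe isolates. Inoculum 10^5 CFU per spot by replicator. Plates incubated in an anaerobic chamber at 37°C for 48 h. For piperacillin plus tazobactam, tazobactam was held constant at 4 μg/ml. Resistance and susceptibility rates derived from MICs.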
# [6] = test system: Bacteroides thetaiotaomicron; assay: Antimicrobial activity against Bacteroides thetaiotaomicron assessed as percent susceptible isolates after 48 hrs by agar dilution method; type: functional
# [7] = test system: Bacteroides thetaiotaomicron; assay: Antimicrobial activity against Bacteroides thetaiotaomicron assessed as percent resistant isolates after 48 hrs by agar dilution method; type: functional; method in brief: as §2
# [8] = test system: Bacteroides caccae; assay: Antimicrobial activity against Bacteroides caccae assessed as percent resistant isolates after 48 hrs by agar dilution method; type: functional; method in brief: as §2
# [9] = test system: Parabacteroides distasonis; assay: Antimicrobial activity against Bacteroides distasonis assessed as percent susceptible isolates after 48 hrs by agar dilution method; type: functional
# [10] = test system: Phocaeicola vulgatus; assay: Antimicrobial activity against Bacteroides vulgatus assessed as percent susceptible isolates after 48 hrs by agar dilution method; type: functional
# [11] = test system: Phocaeicola vulgatus; assay: Antimicrobial activity against Bacteroides vulgatus assessed as percent resistant isolates after 48 hrs by agar dilution method; type: functional; method in brief: as §2
# [12] = test system: Bacteroides ovatus; assay: Antimicrobial activity against Bacteroides ovatus assessed as percent resistant isolates after 48 hrs by agar dilution method; type: functional; method in brief: as §2
# [13] = test system: Prevotella bivia; assay: Antimicrobial activity against Prevotella bivia after 48 hrs by agar dilution method; type: functional
# Method in brief: (§3)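 CLSI agar dilution (M11-A7); inoculum 10^5 CFU applied by replicator; plates incubated anaerobically 48 h at 37°C. For piperacillin-tazobactam, tazobactam held constant at 4 μg/ml.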
# [14] = test system: Hoylesella oralis; assay: Antimicrobial activity against Prevotella oralis after 48 hrs by agar dilution method; type: functional; method in brief: as §3
# [15] = test system: Prevotella intermedia; assay: Antimicrobial activity against Prevotella intermedia assessed as percent susceptible isolates after 48 hrs by agar dilution method; type: functional; method in brief: as §3
# [16] = test system: Prevotella intermedia; assay: Antimicrobial activity against Prevotella intermedia assessed as percent resistant isolates after 48 hrs by agar dilution method; type: functional; method in brief: as §2
# [17] = test system: Prevotella bivia; assay: Antimicrobial activity against Prevotella bivia assessed as percent resistant isolates after 48 hrs by agar dilution method; type: functional; method in brief: as §2
# [18] = test system: Prevotella buccae; assay: Antimicrobial activity against Prevotella buccae assessed as percent susceptible isolates after 48 hrs by agar dilution method; type: functional, Segatella buccae; method in brief: as §3
# [19] = test system: Prevotella buccae; assay: Antimicrobial activity against Prevotella buccae assessed as percent resistant isolates after 48 hrs by agar dilution method; type: functional, Segatella buccae; method in brief: as §2
# [20] = test system: Hoylesella oralis; assay: Antimicrobial activity against Prevotella oralis assessed as percent susceptible isolates after 48 hrs by agar dilution method; type: functional
# Method in brief: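 CLSI agar dilution MIC testing of clinical isolates. 10^5 CFU spotted by replicator, plates incubated 48 h at 37°C in an anaerobic chamber. Susceptibility rates derived from the MICs.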
# [21] = test system: Fusobacterium varium; assay: Antimicrobial activity against Fusobacterium varium after 48 hrs by agar dilution method; type: functional; method in brief: as §3
# [22] = test system: Fusobacterium nucleatum; assay: Antimicrobial activity against Fusobacterium nucleatum after 48 hrs by agar dilution method; type: functional; method in brief: as §3
# [23] = test system: Peptostreptococcus anaerobius; assay: Antimicrobial activity against Peptostreptococcus anaerobius after 48 hrs by agar dilution method; type: functional; method in brief: as §3
# [24] = test system: Peptostreptococcus anaerobius; assay: Antimicrobial activity against Peptostreptococcus anaerobius assessed as percent susceptible isolates after 48 hrs by agar dilution method; type: functional; method in brief: as §2
# [25] = test system: Parvimonas micra; assay: Antimicrobial activity against Peptostreptococcus micros assessed as percent susceptible isolates after 48 hrs by agar dilution method; type: functional; method in brief: as §2
# [26] = test system: Anaerococcus prevotii; assay: Antimicrobial activity against Anaerococcus prevotii assessed as percent resistant isolates after 48 hrs by agar dilution method; type: functional; method in brief: as §2
# [27] = test system: Finegoldia magna; assay: Antimicrobial activity against Finegoldia magna after 48 hrs by agar dilution method; type: functional; method in brief: as §3
# [28] = test system: Finegoldia magna; assay: Antimicrobial activity against Finegoldia magna assessed as percent susceptible isolates after 48 hrs by agar dilution method; type: functional; method in brief: as §3
# [29] = test system: Finegoldia magna; assay: Antimicrobial activity against Finegoldia magna assessed as percent resistant isolates after 48 hrs by agar dilution method; type: functional; method in brief: as §2
# [30] = test system: Clostridium perfringens; assay: Antimicrobial activity against Clostridium perfringens after 48 hrs by agar dilution method; type: functional
# [31] = test system: Clostridium perfringens; assay: Antimicrobial activity against Clostridium perfringens assessed as percent susceptible isolates after 48 hrs by agar dilution method; type: functional
# [32] = test system: Clostridioides difficile; assay: Antimicrobial activity against Clostridium difficile after 48 hrs by agar dilution method; type: functional
# [33] = test system: Clostridioides difficile; assay: Antimicrobial activity against Clostridium difficile assessed as percent susceptible isolates after 48 hrs by agar dilution method; type: functional
# [34] = test system: Clostridioides difficile; assay: Antimicrobial activity against Clostridium difficile assessed as percent resistant isolates after 48 hrs by agar dilution method; type: functional
# [35] = test system: Schaalia odontolytica; assay: Antimicrobial activity against Actinomyces odontolyticus after 48 hrs by agar dilution method; type: functional; method in brief: as §1
# [36] = test system: Actinomyces israelii; assay: Antimicrobial activity against Actinomyces israelii after 48 hrs by agar dilution method; type: functional; method in brief: as §1
# [37] = test system: Actinomyces israelii; assay: Antimicrobial activity against Actinomyces israelii assessed as percent susceptible isolates after 48 hrs by agar dilution method; type: functional
# [38] = test system: Actinomyces israelii; assay: Antimicrobial activity against Actinomyces israelii assessed as percent resistant isolates after 48 hrs by agar dilution method; type: functional; method in brief: as §2
# [39] = test system: Schaalia meyeri; assay: Antimicrobial activity against Actinomyces meyeri after 48 hrs by agar dilution method; type: functional; method in brief: as §1
# [40] = test system: Schaalia meyeri; assay: Antimicrobial activity against Actinomyces meyeri assessed as percent resistant isolates after 48 hrs by agar dilution method; type: functional; method in brief: as §2
# [41] = test system: Actinomyces naeslundii; assay: Antimicrobial activity against Actinomyces naeslundii after 48 hrs by agar dilution method; type: functional; method in brief: as §1
# [42] = test system: Actinomyces naeslundii; assay: Antimicrobial activity against Actinomyces naeslundii assessed as percent resistant isolates after 48 hrs by agar dilution method; type: functional; method in brief: as §2
# [43] = test system: Bifidobacterium adolescentis; assay: Antimicrobial activity against Bifidobacterium adolescentis after 48 hrs by agar dilution method; type: functional; method in brief: as §1
# [44] = test system: Bifidobacterium adolescentis; assay: Antimicrobial activity against Bifidobacterium adolescentis assessed as percent resistant isolates after 48 hrs by agar dilution method; type: functional; method in brief: as §2
# [45] = test system: Eggerthella lenta; assay: Antimicrobial activity against Eubacterium lentum assessed as percent resistant isolates after 48 hrs by agar dilution method; type: functional; method in brief: as §2
# [46] = test system: Eubacterium sp.; assay: Antimicrobial activity against Eubacterium sp. after 48 hrs by agar dilution method; type: functional; method in brief: as §3
# [47] = test system: Eubacterium sp.; assay: Antimicrobial activity against Eubacterium sp. assessed as percent susceptible isolates after 48 hrs by agar dilution method; type: functional; method in brief: as §3
# [48] = test system: Eubacterium sp.; assay: Antimicrobial activity against Eubacterium sp. assessed as percent resistant isolates after 48 hrs by agar dilution method; type: functional; method in brief: as §2
smiles,measurement,setting,value
C[C@@H](O)[C@H]1C(=O)N2C(C(=O)O)=C(SCCNC=N)C[C@H]12 [IMIPENEM ANHYDROUS],MIC50,[1],0.125 µg/mL
same,MIC90,[1],1 µg/mL
same,MIC50,[2],0.5 µg/mL
same,MIC90,[2],4 µg/mL
same,MIC50,[3],0.5 µg/mL
same,MIC90,[3],4 µg/mL
same,MIC50,[4],0.5 µg/mL
same,MIC90,[4],4 µg/mL
same,Activity,[5],2%
same,Activity,[6],95%
same,Activity,[7],4%
same,Activity,[8],4%
same,Activity,[9],95%
same,Activity,[10],95%
same,Activity,[11],4%
same,Activity,[12],4%
same,MIC50,[13],0.06 µg/mL
same,MIC90,[13],0.5 µg/mL
same,MIC50,[14],0.06 µg/mL
same,MIC90,[14],0.5 µg/mL
same,Activity,[15],100%
same,Activity,[16],0%
same,Activity,[17],0%
same,Activity,[18],100%
same,Activity,[19],0%
same,Activity,[20],100%
same,MIC,[21],0.02 µg/mL
same,MIC,[22],0.02 µg/mL
same,MIC50,[23],0.125 µg/mL
same,MIC90,[23],2 µg/mL
same,Activity,[24],100%
same,Activity,[25],0%
same,Activity,[26],0%
same,MIC50,[27],0.06 µg/mL
same,MIC90,[27],0.125 µg/mL
same,Activity,[28],100%
same,Activity,[29],0%
same,MIC50,[30],0.125 µg/mL
same,MIC90,[30],0.125 µg/mL
same,Activity,[31],100%
same,MIC50,[32],4 µg/mL
same,MIC90,[32],8 µg/mL
same,Activity,[33],58%
same,Activity,[34],8%
same,MIC50,[35],0.06 µg/mL
same,MIC90,[35],0.5 µg/mL
same,MIC50,[36],0.06 µg/mL
same,MIC90,[36],0.5 µg/mL
same,Activity,[37],100%
same,Activity,[38],0%
same,MIC50,[39],0.06 µg/mL
same,MIC90,[39],0.5 µg/mL
same,Activity,[40],0%
same,MIC50,[41],0.06 µg/mL
same,MIC90,[41],0.5 µg/mL
same,Activity,[42],0%
same,MIC50,[43],0.06 µg/mL
same,MIC90,[43],0.5 µg/mL
same,Activity,[44],15%
same,Activity,[45],0%
same,MIC50,[46],0.06 µg/mL
same,MIC90,[46],0.5 µg/mL
same,Activity,[47],100%
same,Activity,[48],0%
C[C@@H](O)[C@H]1C(=O)N2C(C(=O)O)=C(S[C@@H]3CN[C@H](C(=O)N(C)C)C3)[C@H](C)[C@H]12 [MEROPENEM],MIC50,[1],0.125 µg/mL
same,MIC90,[1],4 µg/mL
same,MIC50,[2],0.25 µg/mL
same,MIC90,[2],2 µg/mL
same,MIC50,[3],0.25 µg/mL
same,MIC90,[3],2 µg/mL
same,MIC50,[4],0.25 µg/mL
same,MIC90,[4],2 µg/mL
same,Activity,[5],3%
same,Activity,[6],98%
same,Activity,[7],0%
same,Activity,[8],0%
same,Activity,[9],98%
same,Activity,[10],98%
same,Activity,[11],0%
same,Activity,[12],0%
same,MIC50,[13],0.125 µg/mL
same,MIC90,[13],0.5 µg/mL
same,MIC50,[14],0.125 µg/mL
same,MIC90,[14],0.5 µg/mL
same,Activity,[15],100%
same,Activity,[16],0%
same,Activity,[17],0%
same,Activity,[18],100%
same,Activity,[19],0%
same,Activity,[20],100%
same,MIC,[21],0.008 µg/mL
same,MIC,[22],0.008 µg/mL
same,MIC,[23],0.01 µg/mL
same,MIC50,[23],0.25 µg/mL
same,MIC90,[23],4 µg/mL
same,Activity,[24],100%
same,Activity,[25],0%
same,Activity,[26],0%
same,MIC50,[27],0.06 µg/mL
same,MIC90,[27],0.125 µg/mL
same,Activity,[28],100%
same,Activity,[29],0%
same,MIC50,[30],0.015 µg/mL
same,MIC90,[30],0.015 µg/mL
same,Activity,[31],100%
same,MIC50,[32],2 µg/mL
same,MIC90,[32],2 µg/mL
same,Activity,[33],100%
same,Activity,[34],0%
same,MIC50,[35],0.125 µg/mL
same,MIC90,[35],2 µg/mL
same,MIC50,[36],0.125 µg/mL
same,MIC90,[36],2 µg/mL
same,Activity,[37],92%
same,Activity,[38],8%
same,MIC50,[39],0.125 µg/mL
same,MIC90,[39],2 µg/mL
same,Activity,[40],8%
same,MIC50,[41],0.125 µg/mL
same,MIC90,[41],2 µg/mL
same,Activity,[42],8%
same,MIC50,[43],0.125 µg/mL
same,MIC90,[43],2 µg/mL
same,Activity,[44],0%
same,Activity,[45],8%
same,MIC50,[46],0.125 µg/mL
same,MIC90,[46],2 µg/mL
same,Activity,[47],92%
same,Activity,[48],8%
